Experimental findings from ChEMBL document CHEMBL3286304, “Cytotoxicity and DNA binding property of the dimers of triphenylethylene-coumarin hybrid with one amino side chain” (Bioorg Med Chem Lett, 2014) are described below.

As usually defined, the IC50 is the midpoint of a concentration-inhibition curve. By ΔTm is commonly meant the shift of the melting midpoint relative to a reference.

The structures appear in SMILES notation. The source made the active and inactive calls. The rule behind the calls is not given here. Where only a bound is given, the exact number is not on record here.

The subject of one series is MCF7. Nature of the series: Antiproliferative activity against human MCF7 cells after 48 hrs by MTT assay. It counts as functional, cell-based. The note with it: MCF7, 48 h. A general note: Formazan colour is commonly taken as a measure of viable cells.
The test system of the next series is A549. Briefly: Antiproliferative activity against human A549 cells after 48 hrs by MTT assay. It counts as functional, cell-based. The following applies: A549, 48 h.
For a further series, the system named is K562. Briefly: Antiproliferative activity against human K562 cells after 48 hrs by MTT assay. The class given is functional, cell-based. The note with it: K562, 48 h.
A further series relates to HeLa. Nature of the series: Antiproliferative activity against human HeLa cells after 48 hrs by MTT assay. It counts as functional, cell-based.
For series [1], the system named is Calf thymus DNA. Nature of the series: Binding affinity to calf thymus DNA assessed as hyperchromicity at 50 uM at 25 degC at pH 7.4 after 10 mins by UV-vis spectrophotometry. The class given is nucleic-acid assay. The following applies: Bos taurus. An outline of the steps: (§1)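 Ct-DNA titrated (0–180 µM for some dimers, 0–160 µM for others) into dimer at 5.0 × 10^-5 M in 10 mM phosphate buffer pH 7.4, 50 mM NaCl, 2% DMSO, 25 °C; UV–vis absorption followed at λmax; binding constant K by double inverse method.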

Series [2] has as its system Calf thymus DNA. Nature of the series: Binding affinity to calf thymus DNA at 25 degC at pH 7.4 after 10 mins by UV-vis spectrophotometry. The class given is nucleic-acid assay. The following applies: Bos taurus. An outline of the steps:
as §1

The subject of series [3] is Calf thymus DNA. Briefly: Binding affinity to calf thymus DNA at 25 degC at pH 7.4 after 10 mins by Stern-Volmer plot analysis. It counts as nucleic-acid assay. The note with it: Bos taurus. An outline of the steps: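 Dimer (5.0 × 10^-5 M) titrated with Ct-DNA 0–180 µM in 10 mM phosphate pH 7.4, 50 mM NaCl, 2% DMSO, 25 °C; fluorescence emission near 465 nm, excitation 330–345 nm by compound, slits 5.0 nm; F/F0 versus DNA concentration, Stern–Volmer fitting gives binding constant.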

The test system of series [4] is Calf thymus DNA. Nature of the series: Binding affinity to calf thymus DNA assessed as DNA intercalation at 20 uM at pH 7.4 after 10 mins by circular dichroism analysis. The note with it: Bos taurus. The class given is nucleic-acid assay. An outline of the steps:
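CD spectra of Ct-DNA (5.0 × 10^-5 M) alone and with dimer at 2.0 × 10^-5 M in 10 mM phosphate buffer pH 7.4, 50 mM NaCl, 2% DMSO, 25 °C.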
For orientation: Circular dichroism is widely used to follow secondary structure.

Series [5] concerns Calf thymus DNA. Briefly: Binding affinity to calf thymus DNA assessed as change in melting temperature at 5 uM after 10 mins by thermal denaturation assay. It counts as nucleic-acid assay. The note with it: Bos taurus. An outline of the steps:
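Melting curves of Ct-DNA (5.0 × 10^-5 M) with or without dimer at 5.0 × 10^-6 M in 1 mM phosphate buffer pH 7.4, 5 mM NaCl, 2% DMSO; heated over roughly 55–85 °C; ΔTm taken relative to DNA alone.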

Series [6] concerns Calf thymus DNA. Nature of the series: Binding affinity to calf thymus DNA assessed as hypsochromic shift at 50 uM at 25 degC at pH 7.4 after 10 mins by UV-vis spectrophotometry. The class given is nucleic-acid assay. The following applies: Bos taurus. An outline of the steps: as §1
Series [7] in a line: Cytotoxicity against mouse skull osteoblasts at 1 uM after 48 hrs by MTT assay. It counts as cell-based. The following applies: osteoblast.
A short description of series [8]: Cytotoxicity against mouse skull osteoblasts at 10 uM after 48 hrs by MTT assay. The note with it: osteoblast. It counts as cell-based.
Series [9] in a line: Cytotoxicity against mouse skull osteoblasts at 20 uM after 48 hrs by MTT assay. It counts as cell-based. The note with it: osteoblast.
Series [10] is described as follows: Cytotoxicity against mouse skull osteoblasts at 40 uM after 48 hrs by MTT assay. The class given is cell-based. The following applies: osteoblast.
Series [11] can be described thus: Cytotoxicity against mouse skull osteoblasts at 100 uM after 48 hrs by MTT assay. It counts as cell-based. The note with it: osteoblast.

As for `O=C(CCCCCCCCC(=O)Nc1ccc(-c2c(-c3ccc(OCCN4CCCC4)cc3)c3ccccc3oc2=O)cc1)Nc1ccc(-c2c(-c3ccc(OCCN4CCCC4)cc3)c3ccccc3oc2=O)cc1`, the IC50 was determined as 35.9 µM in the series with MCF7, 16.9 µM in the series with A549, 18.9 µM in the series on K562 and 42.5 µM with HeLa.

With `O=C(CCCCCCCCC(=O)Nc1ccc(-c2c(-c3ccc(OCCN4CCCCC4)cc3)c3ccccc3oc2=O)cc1)Nc1ccc(-c2c(-c3ccc(OCCN4CCCCC4)cc3)c3ccccc3oc2=O)cc1`, the IC50 with MCF7, with A549, in the series with K562 and in the series with HeLa was above 50 µM in each case. The Activity was determined as 35% with Calf thymus DNA [1] and 1.5 nm in the series on Calf thymus DNA [6]. Besides, the Kb in the series with Calf thymus DNA [2] came out at 5.3 ×10⁴ /M; in the series with Calf thymus DNA [3], 2.1 ×10⁴ /M. In addition, in the series on Calf thymus DNA [4], the outcome was Active. Besides, the ΔTm in the series on Calf thymus DNA [5] was determined as 2.5 °C.

For `O=C(CCCCC(=O)Nc1ccc(-c2c(-c3ccc(OCCN4CCCC4)cc3)c3ccccc3oc2=O)cc1)Nc1ccc(-c2c(-c3ccc(OCCN4CCCC4)cc3)c3ccccc3oc2=O)cc1`, the IC50 in the series on MCF7 is 37.6 µM; with A549 it was 22.3 µM; in the series with K562, 28 µM; with HeLa it was 36.4 µM.

As to `O=C(CC(=O)Nc1ccc(-c2c(-c3ccc(OCCN4CCCC4)cc3)c3ccccc3oc2=O)cc1)Nc1ccc(-c2c(-c3ccc(OCCN4CCCC4)cc3)c3ccccc3oc2=O)cc1`, the IC50 in the series on MCF7 was 3.52 µM; in the series with A549, 7.73 µM; with K562, 3.23 µM; in the series on HeLa, 6.49 µM. The Activity in series [7] was -10.4%; in series [8] it was -1.3%; in [9], 0.8%; in [10], 14.5%; in series [11] it was 27.4%.

Consider `O=C(Nc1ccc(-c2c(-c3ccc(OCCN4CCCCC4)cc3)c3ccccc3oc2=O)cc1)c1cccc(C(=O)Nc2ccc(-c3c(-c4ccc(OCCN5CCCCC5)cc4)c4ccccc4oc3=O)cc2)c1`, for which the IC50 with MCF7, with A549, in the series on K562 and in the series on HeLa was above 50 µM each time. The figures for the Activity in the series with Calf thymus DNA [1] and in the series on Calf thymus DNA [6] were 32% and 0.5 nm, respectively. Further, the Kb stood at 4.8 ×10⁴ /M in the series on Calf thymus DNA [2] and 1.3 ×10⁴ /M with Calf thymus DNA [3]. Besides, the result in the series with Calf thymus DNA [4] was Active. The ΔTm in the series on Calf thymus DNA [5] was found to be 2 °C.

Consider `O=C(Nc1ccc(-c2c(-c3ccc(OCCN4CCCC4)cc3)c3ccccc3oc2=O)cc1)c1cccc(C(=O)Nc2ccc(-c3c(-c4ccc(OCCN5CCCC5)cc4)c4ccccc4oc3=O)cc2)c1`, for which the IC50 with MCF7 was determined as 29.5 µM; in the series on A549 it was 15.2 µM; in the series on K562 it was 15.2 µM; with HeLa it was 31 µM.

Turning to `O=C(CCCCC(=O)Nc1ccc(-c2c(-c3ccc(OCCN4CCCCC4)cc3)c3ccccc3oc2=O)cc1)Nc1ccc(-c2c(-c3ccc(OCCN4CCCCC4)cc3)c3ccccc3oc2=O)cc1`, the IC50 with MCF7 amounted to 35.4 µM; in the series with A549 it was 27 µM; with K562, 23.8 µM; in the series on HeLa it was 34.4 µM. Also, the Activity in the series with Calf thymus DNA [1] was found to be 40%; in the series with Calf thymus DNA [6] it was 1.5 nm. Moreover, the Kb was found to be 1.5 ×10⁵ /M in the series on Calf thymus DNA [2] and 3.8 ×10⁵ /M with Calf thymus DNA [3]. The result with Calf thymus DNA [4] was Active. Moreover, the ΔTm in the series on Calf thymus DNA [5] worked out at 5.1 °C.

In the case of `O=C(CC(=O)Nc1ccc(-c2c(-c3ccc(OCCN4CCCCC4)cc3)c3ccccc3oc2=O)cc1)Nc1ccc(-c2c(-c3ccc(OCCN4CCCCC4)cc3)c3ccccc3oc2=O)cc1`, the half-maximal inhibitory concentration (IC50) in the series on MCF7 came out at 8.57 µM; in the series on A549 it was 8.44 µM; in the series on K562 it was 0.98 µM; with HeLa, 7.82 µM. The Activity in [7] is -8.4%; in series [8], 0.3%; in series [9], 0.6%; in [10], 20.1%; in series [11] it was 36.2%; in the series with Calf thymus DNA [1], 47%. For the same compound, the Activity in the series with Calf thymus DNA [6] stood at 2 nm. Moreover, the Kb was 4.5 ×10⁵ /M in the series with Calf thymus DNA [2] and 6.9 ×10⁵ /M in the series on Calf thymus DNA [3]. Further, the result in the series with Calf thymus DNA [4] was Active. Also, the ΔTm in the series on Calf thymus DNA [5] amounted to 6 °C.

For the compound `Nc1ccc(-c2c(-c3ccc(OCCN4CCCC4)cc3)c3ccccc3oc2=O)cc1`, the IC50 is 45.7 µM in the series with MCF7, above 50 µM in the series with A549, above 50 µM with K562 and above 50 µM in the series with HeLa.

Consider `Nc1ccc(-c2c(-c3ccc(OCCN4CCCCC4)cc3)c3ccccc3oc2=O)cc1`, for which the IC50 in the series on MCF7 is 43.8 µM; with A549 it was above 50 µM; in the series on K562, above 50 µM; in the series with HeLa it was above 50 µM.
